SMILES strings stand for the structures.

The data set in a line: Toxicity liver stage against HepG2, at 10uM. It counts as cell-based. More on the design: test concentration 10 uM, cell line HepG2-A16-CD81EGFP. To be noted: human, HepG2-A16-CD81EGFP cells; read-out: INHIBITION
A digest of the protocol: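 Uninfected HepG2-A16-CD81EGFP cells, 3 × 10^3 per well, 1536-well, plated on prespotted compound at 10 μM final, parasite-free screening media added to match infected plates; puromycin 10 μM positive, DMSO 0.5% negative; run in parallel with 48 h PbLuc assay at 37 °C, 5% CO2; viability by CellTiter-Glo luminescence, normalized to controls.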
In the case of `Cc1cccc(C(C)(C)CNC(=O)CN(C)c2cnccn2)c1`, the cytotoxicity at 10 µM worked out at 1.79%.

As to `Cc1noc(C2CCN(C(C)c3nc(C(C)(C)C)no3)CC2)n1` (configuration not stated), the cytotoxicity at 10 µM was 4.13%.

Take `COc1ccc(NC(=O)N2CCC(c3nnc[nH]3)CC2)cc1C`: the cytotoxicity at 10 µM was 15.8%.

`NC1CCN(S(=O)(=O)c2ccc(C(=O)N3CCSCC3)cc2)C1` (configuration not stated): the cytotoxicity at 10 µM was 7.1%.

`CC[C@@H]1N(CC2CC2)CCC[C@]12CCC(=O)N2CCOC`: the cytotoxicity at 10 µM was -5.15%.

With `Cc1ccc(OCCN2CCCC(c3cc(C(N)=O)[nH]n3)C2)cc1` (configuration not stated), the cytotoxicity at 10 µM was -9.14%.

Consider `CN(C)c1cc(C(=O)N2CCCCC2)ccn1`, for which the cytotoxicity at 10 µM was -4.63%.

Consider `NC(=O)N1CCC2(CC1)CN(c1ccsc1)C(=O)CO2`, for which the cytotoxicity at 10 µM was determined as 10.7%.

For the compound `O=C(Nc1ccccc1OC(F)(F)F)C1CCS(=O)(=O)C1` (configuration not stated), the cytotoxicity at 10 µM amounted to 10.8%.

`CC(C)(CO)NCc1nn(Cc2ccccc2)nc1-c1ccccc1`: the cytotoxicity at 10 µM was -6.69%.

For the compound `CN(C)[C@@H]1CN(Cc2ccccc2O)C[C@H]1c1cn(C)c2ccccc12`, the cytotoxicity at 10 µM turned out to be 6.6%.

`COC(=O)C(NC(=O)c1ccco1)c1cc(F)ccc1F` (configuration not stated): the cytotoxicity at 10 µM was -11.5%.

Take `CCN1CCCC1CNC(=O)c1cc(COc2ccccc2F)[nH]n1` (configuration not stated): the cytotoxicity at 10 µM is -4.17%.

As to `COCCC1(C(=O)O)CCCN(CCOCc2ccccc2)C1` (configuration not stated), the cytotoxicity at 10 µM was -12.3%.

For `Cc1nccc(N[C@H]2CN(C(=O)CN3CCOCC3)C[C@@H]2C(C)C)n1`, the cytotoxicity at 10 µM was -7.92%.

On to `COCCN(Cc1cccnc1)S(=O)(=O)c1cccc(F)c1F`, for which the cytotoxicity at 10 µM is -1.89%.

On to `CC(=O)Nc1ccn(Cc2ccccc2)n1`, for which the cytotoxicity at 10 µM is 2.04%.

Regarding `Cc1ncc(CN2CCC(N(C)Cc3noc(C4CC4)n3)C2)s1` (configuration not stated), the cytotoxicity at 10 µM was -3.16%.

As to `COc1cccc(CSC=C2Nc3ccccc3S(=O)(=O)N2)c1`, the cytotoxicity at 10 µM was 3.7%.

For the compound `O=C(CCNC(=O)c1ccoc1)Nc1c(F)cccc1F`, the cytotoxicity at 10 µM amounted to 1.35%.

Consider `COc1cc(C(=O)N(Cc2ccc(F)cc2)C2CC2)cc2c1OCCO2`, for which the cytotoxicity at 10 µM was -1.33%.

With `Cc1cc(C)n(CCC2CC(=O)Nc3cc(O)c(C)cc32)n1` (configuration not stated), the cytotoxicity at 10 µM is -1.74%.

Take `CC(C)(C)NC(=O)CN1CCCNCC1`: the cytotoxicity at 10 µM is -145%.

For the compound `O=C(CCNc1ncccn1)NCCOc1ccc2c(c1)CCC2`, the cytotoxicity at 10 µM is -4.54%.

Consider `Cc1nn(C)c(C)c1NC(=O)CNC(c1ccccc1)C1CCCC1` (configuration not stated), for which the cytotoxicity at 10 µM is -0.0764%.

In the case of `COC1COC2(CCN(C(=O)c3ccccc3F)CC2)C1` (configuration not stated), the cytotoxicity at 10 µM was -92.4%.

Consider `CCC1(CC)Cc2ccccc2-c2nc(CN(C)C)nc(O)c21`, for which the cytotoxicity at 10 µM is -8.95%.

`CCN(CCO)C[C@@H]1CN(C(=O)c2sc3ccccc3c2C)C[C@@H]1CO`: the cytotoxicity at 10 µM was -10.6%.

For `CCc1noc(C)c1-c1nc(Cc2cccs2)nn1C1CCN(C)CC1`, the cytotoxicity at 10 µM was -17.3%.

As for `Cc1cc(C(=O)N(C)C2CCS(=O)(=O)C2)c2ccc(F)cc2n1` (configuration not stated), the cytotoxicity at 10 µM was -9.59%.

As for `C1CCN(CCOC2CCNC2)CC1` (configuration not stated), the cytotoxicity at 10 µM came out at 6.32%.

As for `CN(CC(=O)N1CCC(COc2ccccc2)CC1)c1cnccn1`, the cytotoxicity at 10 µM was -10.7%.

For `CN(C)CCN(C)C1CCN(C(C(=O)O)c2ccc(F)c(Cl)c2)CC1` (configuration not stated), the cytotoxicity at 10 µM is 2.95%.

Consider `CN(C)c1ncnc2c1CCN(CC1CCOC1)CC2` (configuration not stated), for which the cytotoxicity at 10 µM amounted to 0.745%.

For `CCc1nc2n(n1)CC(NCC(=O)Nc1nccs1)CC2` (configuration not stated), the cytotoxicity at 10 µM was -7.13%.

As for `CN(Cc1ccoc1)c1ccc(-c2nccn2C)nn1`, the cytotoxicity at 10 µM is -5.12%.

With `COC(CNC(=O)c1ccc[nH]1)c1cccc(Cl)c1` (configuration not stated), the cytotoxicity at 10 µM was -0.23%.

Regarding `COc1ccc(CCNC(=O)CC(NC(N)=O)c2ccccc2)cc1` (configuration not stated), the cytotoxicity at 10 µM is 2.19%.

For the compound `Cc1cnc(CNc2ccc(C(=O)NCc3ccco3)cc2C)o1`, the cytotoxicity at 10 µM is -4.51%.

In the case of `Cc1noc(C)c1C(=O)NCCN1CCOCC1`, the cytotoxicity at 10 µM is -10.9%.

As to `O=c1cc(Cn2cncn2)nc2n1CCCN(Cc1ccc(F)cc1)C2`, the cytotoxicity at 10 µM was 4.43%.

In the case of `CCC1(CC)Cc2ccccc2-c2nc(NCCO)[nH]c(=O)c21`, the cytotoxicity at 10 µM is -7.17%.

`CC(C)(C)n1cc(C(=O)N2CCN(Cc3ccco3)CC2)cn1`: the cytotoxicity at 10 µM is -7.36%.

As to `CCc1nc(C(=O)N2CCN(C)c3ccccc32)c[nH]1`, the cytotoxicity at 10 µM was determined as 1.16%.

`CSc1ncc(C(=O)NCCn2nccc2C)cn1`: the cytotoxicity at 10 µM came to 2.86%.

`O=C(CN1C(=O)CCC1=O)NCc1cc(C2CC2)n(C2CCCC2)n1`: the cytotoxicity at 10 µM worked out at 1.74%.

Turning to `CS(=O)(=O)NC1CCN(C(=O)c2cnc(-c3cccnc3)nc2)CC1`, the cytotoxicity at 10 µM is -6.47%.

On to `N#Cc1cccnc1N1CCCN(C(=O)CCc2cccs2)CC1`, for which the cytotoxicity at 10 µM was -15.8%.

As for `CN(Cc1ccc(Cl)s1)C(=O)NCCC(=O)N1CCCCCC1`, the cytotoxicity at 10 µM is -0.691%.

Take `NC(=O)Cn1ccnc1C1CCCN(CCSc2ccccc2)C1` (configuration not stated): the cytotoxicity at 10 µM is -2.65%.

As for `CCCN1CCN(S(=O)(=O)c2ncn(C)c2Cl)CC1`, the cytotoxicity at 10 µM came out at 9.97%.

For the compound `Cc1noc(C)c1CN1CCOC(CNc2cccnn2)C1` (configuration not stated), the cytotoxicity at 10 µM is -19%.

Consider `Cc1c(C(=O)NS(=O)(=O)c2ccsc2)cnn1CC(C)C`, for which the cytotoxicity at 10 µM is 11.6%.

Regarding `CC(C)C(NC(=O)c1nc(N2CCOCC2)ncc1Cl)c1cccs1` (configuration not stated), the cytotoxicity at 10 µM is -44.3%.

With `CNC(=O)c1cc2c(nc1NC(C)C)CCN(C(=O)NC(C)C)CC2`, the cytotoxicity at 10 µM is -0.0714%.

Take `Cc1ccc(Cl)c(NC(=O)c2cccc(CN3CC[C@H](O)C3)c2)c1`: the cytotoxicity at 10 µM is -11.9%.

Consider `Cc1nn(C)c(C)c1NC(=O)c1cccc(CN2C[C@H]3CC[C@@H](C2)N3)c1`, for which the cytotoxicity at 10 µM was -0.277%.

For the compound `CS(=O)(=O)N1CC[C@]2(O)CCN(c3ccnc(N)n3)C[C@@H]2C1`, the cytotoxicity at 10 µM was 21%.

Turning to `O=C1CCCCN1CCc1nc(-c2cccnn2)no1`, the cytotoxicity at 10 µM is -5.67%.

On to `Cc1nc(C(Cc2ccsc2)NC(=O)CCN2CCOCC2)sc1C` (configuration not stated), for which the cytotoxicity at 10 µM was 7.04%.

With `COCC(=O)NCC[C@H]1CC(C)(C)Oc2ccccc21`, the cytotoxicity at 10 µM is 3.3%.

In the case of `Cc1c(Br)cccc1S(=O)(=O)NCc1ccnn1C`, the cytotoxicity at 10 µM was determined as 43%.

With `CC(O)CN1CCC(CN(C)Cc2ccc(C#N)cc2F)CC1` (configuration not stated), the cytotoxicity at 10 µM was -1.87%.

Take `Cc1csc([C@@H]2C[C@@H]3CCN(C(=O)c4cnccn4)C[C@H]3O2)n1`: the cytotoxicity at 10 µM turned out to be 2.08%.

Take `O=C(c1ccc2c(c1)COC2)N1CCC(Nc2ccccc2)CC1`: the cytotoxicity at 10 µM was -7.54%.

In the case of `COCCNC(=O)Cc1cnc(-n2cccc2)s1`, the cytotoxicity at 10 µM was -3.35%.

With `CC(C)(C)C(=O)CN1CCc2ccccc2NCCC1=O`, the cytotoxicity at 10 µM was -104%.

In the case of `CCNc1nc(-c2cccnc2)c(-c2ccnc(N3CCOCC3)n2)s1`, the cytotoxicity at 10 µM was -10.1%.

For `COc1ccc(C(=O)N2CCC(Oc3ccccc3C)(C(=O)O)CC2)o1`, the cytotoxicity at 10 µM came to 13.2%.

In the case of `Cc1ccc2ncn(CC(O)CN3CCC(C)CC3)c(=O)c2c1` (configuration not stated), the cytotoxicity at 10 µM is -0.539%.

As for `COCCN1CCC(NCc2ccc(C#N)cc2)C1` (configuration not stated), the cytotoxicity at 10 µM was -9.34%.

As to `CC(C)CCC(=O)N1CCN(C(=O)c2ccc(-n3cccn3)cc2)CC1`, the cytotoxicity at 10 µM was 4.28%.

In the case of `Clc1cc(Cl)cc(OCCN2CCC(n3cncn3)CC2)c1`, the cytotoxicity at 10 µM came out at 10.8%.

Turning to `Cc1nc2cc(O)nn2c(C)c1CCC(=O)NCCCC(C)C`, the cytotoxicity at 10 µM was -1.52%.

For `Cc1cccc(-n2ncc(C(=O)NCC3CCS(=O)(=O)C3)c2C)c1` (configuration not stated), the cytotoxicity at 10 µM is -20.3%.

Regarding `CCC(CNC(=O)c1nc(=O)[nH][nH]1)Oc1cccc(C(F)(F)F)c1` (configuration not stated), the cytotoxicity at 10 µM was -6.25%.

On to `CN(Cc1cccnc1)CC1CCOc2ccccc2C1` (configuration not stated), for which the cytotoxicity at 10 µM was -4.92%.

With `CC(=O)NCC1CCCN(Cc2nc(Cc3ccccc3F)no2)C1` (configuration not stated), the cytotoxicity at 10 µM was -11.1%.

Regarding `CCn1cnnc1CNC(=O)N1CCN(c2ccc(OC)cc2)CC1`, the cytotoxicity at 10 µM was -1.62%.

For the compound `O=C(NC1CC1)c1cc2c(nc1O)CC(c1cccs1)CC2=O` (configuration not stated), the cytotoxicity at 10 µM worked out at 86.1%.

With `CC(C)CN(C(=O)Nc1cccc(C(=O)N(C)C)c1)C1CC1`, the cytotoxicity at 10 µM is -15.2%.

With `Cc1nc(N)sc1C(=O)N[C@H]1CN(CCO)C[C@@H]1C1CC1`, the cytotoxicity at 10 µM worked out at 1.81%.

On to `O=c1[nH]c(CCN2CCCC2Cn2cncn2)nc2ccccc12` (configuration not stated), for which the cytotoxicity at 10 µM is -5.48%.

Consider `CCOc1ncccc1NC(=O)c1ccc(C)s1`, for which the cytotoxicity at 10 µM is -3.89%.

Turning to `O=C(NCCO)c1ccn(-c2ccc3ccccn23)n1`, the cytotoxicity at 10 µM was -8.21%.

Take `Cc1cnn(CC2CCCN2Cc2nnsc2Cl)c1` (configuration not stated): the cytotoxicity at 10 µM was -8.72%.

For the compound `CC(C)(C)OC(=O)NC(C)(C)c1noc(CSc2nncs2)n1`, the cytotoxicity at 10 µM was 16.6%.

Turning to `CNC(=O)N1CC[C@@H]2CN(CCc3cccc(OC)c3)S(=O)(=O)[C@@H]2CC1`, the cytotoxicity at 10 µM was -1.46%.

Turning to `CCOC(=O)N1CCC(OC)c2ccccc2N(CC(=O)NC)C(=O)C1` (configuration not stated), the cytotoxicity at 10 µM was 9.12%.

On to `CC(C)(Cn1cnc(-c2ccccc2)c1-c1ccco1)N1CCOCC1`, for which the cytotoxicity at 10 µM is -38.8%.

`Cc1nn(C)c(C)c1-c1ccc(=O)n(C(C)C(=O)NCc2ccco2)n1` (configuration not stated): the cytotoxicity at 10 µM was 6.93%.

For the compound `Cc1cc(C(=O)N2CCc3nc(C4CCCCN4)ncc3C2)cs1` (configuration not stated), the cytotoxicity at 10 µM was -22.4%.

As to `Cc1cn([C@@H]2CC3(CCNCC3)OC[C@@]2(C)O)c(=O)[nH]c1=O`, the cytotoxicity at 10 µM was -5.6%.

As for `COc1cc(N2CCN(CC3CC3)c3nc(C)ccc3C2)ncn1`, the cytotoxicity at 10 µM is -101%.

Take `Cc1nnc(N2CC[C@H]3C[C@@H](C(=O)N4CCCC4)O[C@H]3C2)s1`: the cytotoxicity at 10 µM was -70.6%.

Turning to `CC(C)(C)C(O)CN1CCN(Cc2cccc(C#N)c2)CC1` (configuration not stated), the cytotoxicity at 10 µM is 3.7%.

For `Cc1noc(C)c1CNCC1COCc2c(-c3ccoc3)nnn2C1` (configuration not stated), the cytotoxicity at 10 µM was found to be 8.85%.
